Test results taken from ChEMBL document CHEMBL6134769, “Discovery of N-substituted-2-oxoindolin benzoylhydrazines as c-MET/SMO modulators in EGFRi-resistant non-small cell lung cancer” (RSC Med Chem, 2025).

Legend:
[1] = molecular target: T1, Tyrosine-protein kinase ITK/TSK (Homo sapiens) (UniProt Q08881); assay: Inhibition of human full-length N-terminal GST-fused ITK (2 to 620 (end)residues) expressed in baculovirus expression system at 20 uM measured after 1 hr in presence of peptide substrate and ATP by off-chip mobility shift assay relative to control
T1 sequence (whole entry): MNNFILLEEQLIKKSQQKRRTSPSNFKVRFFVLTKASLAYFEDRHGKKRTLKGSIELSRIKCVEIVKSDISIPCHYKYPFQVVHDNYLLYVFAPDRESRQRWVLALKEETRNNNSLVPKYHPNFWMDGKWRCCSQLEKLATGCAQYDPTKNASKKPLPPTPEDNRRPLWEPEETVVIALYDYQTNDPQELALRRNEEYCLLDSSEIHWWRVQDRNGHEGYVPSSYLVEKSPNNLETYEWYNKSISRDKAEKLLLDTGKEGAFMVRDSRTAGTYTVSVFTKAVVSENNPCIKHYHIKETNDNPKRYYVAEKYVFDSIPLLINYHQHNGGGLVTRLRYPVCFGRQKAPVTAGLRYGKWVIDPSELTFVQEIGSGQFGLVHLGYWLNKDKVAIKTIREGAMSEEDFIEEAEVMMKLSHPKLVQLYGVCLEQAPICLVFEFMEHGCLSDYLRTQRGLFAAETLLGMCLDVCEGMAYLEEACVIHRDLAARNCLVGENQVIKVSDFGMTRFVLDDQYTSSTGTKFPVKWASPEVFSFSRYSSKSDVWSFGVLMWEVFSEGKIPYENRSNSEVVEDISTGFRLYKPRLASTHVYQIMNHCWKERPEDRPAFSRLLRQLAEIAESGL
Method in brief: (§1)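 Off-chip mobility shift assay. Product and substrate peptides were separated; activity was taken as P/(P+S). Complete reaction was set as 0% inhibition and enzyme-free background as 100%. Run in triplicate, mean ± SD.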

[2] = molecular target: Platelet-derived growth factor receptor alpha (Homo sapiens) (UniProt P16234); assay: Inhibition of human N-terminal GST-fused PDGFRalpha cytoplasmic domain (550 to 1089 (end)residues) expressed in baculovirus expression system at 20 uM measured after 1 hr in presence of peptide substrate and ATP by off-chip mobility shift assay relative to control; method in brief: as §1
Sequence of Platelet-derived growth factor receptor alpha (Homo sapiens) (P16234 whole entry, the tested form may be a part): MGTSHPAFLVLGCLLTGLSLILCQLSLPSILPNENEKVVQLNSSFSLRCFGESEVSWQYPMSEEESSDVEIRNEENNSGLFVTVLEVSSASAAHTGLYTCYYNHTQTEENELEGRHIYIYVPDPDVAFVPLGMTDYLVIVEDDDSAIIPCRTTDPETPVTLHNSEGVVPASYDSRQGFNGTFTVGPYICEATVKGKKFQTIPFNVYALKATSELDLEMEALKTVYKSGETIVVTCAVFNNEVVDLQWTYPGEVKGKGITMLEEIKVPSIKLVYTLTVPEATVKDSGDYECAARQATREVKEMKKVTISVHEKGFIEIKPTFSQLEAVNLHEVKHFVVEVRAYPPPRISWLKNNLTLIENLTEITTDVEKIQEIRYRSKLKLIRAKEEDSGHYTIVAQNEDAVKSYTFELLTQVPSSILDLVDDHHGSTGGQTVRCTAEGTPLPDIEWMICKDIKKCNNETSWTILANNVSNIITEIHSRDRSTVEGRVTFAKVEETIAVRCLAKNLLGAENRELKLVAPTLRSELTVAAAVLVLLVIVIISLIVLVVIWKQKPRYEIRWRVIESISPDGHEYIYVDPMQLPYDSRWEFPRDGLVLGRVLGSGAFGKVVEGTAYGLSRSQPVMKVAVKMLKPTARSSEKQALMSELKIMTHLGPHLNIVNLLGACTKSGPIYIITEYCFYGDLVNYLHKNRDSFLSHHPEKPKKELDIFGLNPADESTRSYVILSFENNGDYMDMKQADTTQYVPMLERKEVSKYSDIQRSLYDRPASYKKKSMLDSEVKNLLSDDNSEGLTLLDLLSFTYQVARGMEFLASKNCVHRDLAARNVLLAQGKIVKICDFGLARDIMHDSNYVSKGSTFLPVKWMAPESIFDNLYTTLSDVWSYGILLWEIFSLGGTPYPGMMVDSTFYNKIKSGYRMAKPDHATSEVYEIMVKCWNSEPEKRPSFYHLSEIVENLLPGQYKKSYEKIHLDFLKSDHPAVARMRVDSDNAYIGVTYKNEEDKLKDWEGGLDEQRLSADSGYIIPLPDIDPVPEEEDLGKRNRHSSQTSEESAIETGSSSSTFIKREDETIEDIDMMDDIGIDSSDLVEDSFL

[3] = molecular target: Fibroblast growth factor receptor 1 (Homo sapiens) (UniProt P11362); assay: Inhibition of human N-terminal GST-fused FGFR1 cytoplasmic domain (398 to 822 (end)residues) expressed in baculovirus expression system at 20 uM measured after 1 hr in presence of peptide substrate and ATP by off-chip mobility shift assay relative to control; method in brief: as §1
Sequence of Fibroblast growth factor receptor 1 (Homo sapiens) (P11362 22-822 limits assumed): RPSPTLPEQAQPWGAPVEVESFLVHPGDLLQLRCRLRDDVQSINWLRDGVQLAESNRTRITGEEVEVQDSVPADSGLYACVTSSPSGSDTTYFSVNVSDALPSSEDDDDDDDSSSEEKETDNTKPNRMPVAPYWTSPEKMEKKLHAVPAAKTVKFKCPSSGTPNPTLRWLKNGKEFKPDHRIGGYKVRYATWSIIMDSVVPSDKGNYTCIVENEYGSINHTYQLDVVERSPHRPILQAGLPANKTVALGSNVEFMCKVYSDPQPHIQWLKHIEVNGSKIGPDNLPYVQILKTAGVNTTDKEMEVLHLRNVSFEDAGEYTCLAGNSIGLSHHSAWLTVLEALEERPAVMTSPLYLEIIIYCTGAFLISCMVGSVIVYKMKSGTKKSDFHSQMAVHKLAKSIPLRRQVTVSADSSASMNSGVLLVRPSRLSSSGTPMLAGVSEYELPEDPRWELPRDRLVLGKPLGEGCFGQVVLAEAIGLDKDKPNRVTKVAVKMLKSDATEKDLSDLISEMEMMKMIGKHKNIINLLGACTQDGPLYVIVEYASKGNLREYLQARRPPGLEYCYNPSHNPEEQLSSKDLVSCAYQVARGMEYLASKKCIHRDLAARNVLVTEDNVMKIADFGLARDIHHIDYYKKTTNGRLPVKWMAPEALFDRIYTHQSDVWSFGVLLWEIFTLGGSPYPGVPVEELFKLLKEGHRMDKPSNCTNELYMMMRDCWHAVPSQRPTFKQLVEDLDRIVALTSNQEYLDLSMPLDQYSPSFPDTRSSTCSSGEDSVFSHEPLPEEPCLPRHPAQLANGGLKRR

[4] = molecular target: Protein-tyrosine kinase 2-beta (Homo sapiens) (UniProt Q14289); assay: Inhibition of human full-length N-terminal GST-fused PYK2 (1 to 967 (end)residues) expressed in baculovirus expression system at 20 uM measured after 1 hr in presence of peptide substrate and ATP by off-chip mobility shift assay relative to control; method in brief: as §1
Sequence of Protein-tyrosine kinase 2-beta (Homo sapiens) (Q14289 whole entry, looked up, the tested form may be a part): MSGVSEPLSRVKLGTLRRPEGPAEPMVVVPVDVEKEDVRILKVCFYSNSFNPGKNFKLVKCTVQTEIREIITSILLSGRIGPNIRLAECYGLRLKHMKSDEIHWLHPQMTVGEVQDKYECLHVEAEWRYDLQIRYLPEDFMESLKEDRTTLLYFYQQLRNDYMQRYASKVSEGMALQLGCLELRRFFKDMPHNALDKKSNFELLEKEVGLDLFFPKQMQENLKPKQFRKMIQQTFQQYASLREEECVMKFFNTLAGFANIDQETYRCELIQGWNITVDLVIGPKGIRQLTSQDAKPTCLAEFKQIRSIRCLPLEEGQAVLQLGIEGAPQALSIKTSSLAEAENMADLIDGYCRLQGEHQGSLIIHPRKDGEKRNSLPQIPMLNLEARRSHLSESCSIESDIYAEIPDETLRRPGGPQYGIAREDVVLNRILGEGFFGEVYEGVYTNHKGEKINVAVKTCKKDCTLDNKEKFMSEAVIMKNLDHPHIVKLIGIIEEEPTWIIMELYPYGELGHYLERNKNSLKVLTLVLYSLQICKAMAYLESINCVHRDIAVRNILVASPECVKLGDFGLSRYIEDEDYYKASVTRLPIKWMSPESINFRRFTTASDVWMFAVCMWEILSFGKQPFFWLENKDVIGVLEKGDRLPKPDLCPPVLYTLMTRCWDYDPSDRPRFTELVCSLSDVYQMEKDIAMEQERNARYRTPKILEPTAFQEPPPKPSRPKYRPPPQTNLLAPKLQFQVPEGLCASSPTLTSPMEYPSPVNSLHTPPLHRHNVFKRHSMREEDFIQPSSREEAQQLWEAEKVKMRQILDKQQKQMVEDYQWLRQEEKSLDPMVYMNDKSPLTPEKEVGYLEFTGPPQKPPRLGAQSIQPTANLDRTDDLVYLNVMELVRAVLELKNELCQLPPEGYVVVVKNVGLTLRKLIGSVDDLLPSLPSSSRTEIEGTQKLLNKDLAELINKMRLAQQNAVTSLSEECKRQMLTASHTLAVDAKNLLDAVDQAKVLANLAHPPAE

[5] = molecular target: Ephrin type-A receptor 2 (Homo sapiens) (UniProt P29317); assay: Inhibition of EPHA2 (unknown origin) at 20 uM measured after 1 hr in presence of peptide substrate and ATP by off-chip mobility shift assay relative to control; method in brief: as §1
[6] = Inhibition of human full-length N-terminal GST-fused SRC (1 to 536 (end)residues) expressed in baculovirus expression system at 20 uM measured after 1 hr in presence of peptide substrate and ATP by off-chip mobility shift assay relative to control; method in brief: as §1
[7] = molecular target: Receptor-type tyrosine-protein kinase FLT3 (Homo sapiens) (UniProt P36888); assay: Inhibition of human N-terminal GST-fused FLT3 cytoplasmic domain (564 to 993 (end)residues) expressed in baculovirus expression system at 20 uM measured after 1 hr in presence of peptide substrate and ATP by off-chip mobility shift assay relative to control; method in brief: as §1
Sequence of Receptor-type tyrosine-protein kinase FLT3 (Homo sapiens) (P36888 whole entry, the tested form may be a part): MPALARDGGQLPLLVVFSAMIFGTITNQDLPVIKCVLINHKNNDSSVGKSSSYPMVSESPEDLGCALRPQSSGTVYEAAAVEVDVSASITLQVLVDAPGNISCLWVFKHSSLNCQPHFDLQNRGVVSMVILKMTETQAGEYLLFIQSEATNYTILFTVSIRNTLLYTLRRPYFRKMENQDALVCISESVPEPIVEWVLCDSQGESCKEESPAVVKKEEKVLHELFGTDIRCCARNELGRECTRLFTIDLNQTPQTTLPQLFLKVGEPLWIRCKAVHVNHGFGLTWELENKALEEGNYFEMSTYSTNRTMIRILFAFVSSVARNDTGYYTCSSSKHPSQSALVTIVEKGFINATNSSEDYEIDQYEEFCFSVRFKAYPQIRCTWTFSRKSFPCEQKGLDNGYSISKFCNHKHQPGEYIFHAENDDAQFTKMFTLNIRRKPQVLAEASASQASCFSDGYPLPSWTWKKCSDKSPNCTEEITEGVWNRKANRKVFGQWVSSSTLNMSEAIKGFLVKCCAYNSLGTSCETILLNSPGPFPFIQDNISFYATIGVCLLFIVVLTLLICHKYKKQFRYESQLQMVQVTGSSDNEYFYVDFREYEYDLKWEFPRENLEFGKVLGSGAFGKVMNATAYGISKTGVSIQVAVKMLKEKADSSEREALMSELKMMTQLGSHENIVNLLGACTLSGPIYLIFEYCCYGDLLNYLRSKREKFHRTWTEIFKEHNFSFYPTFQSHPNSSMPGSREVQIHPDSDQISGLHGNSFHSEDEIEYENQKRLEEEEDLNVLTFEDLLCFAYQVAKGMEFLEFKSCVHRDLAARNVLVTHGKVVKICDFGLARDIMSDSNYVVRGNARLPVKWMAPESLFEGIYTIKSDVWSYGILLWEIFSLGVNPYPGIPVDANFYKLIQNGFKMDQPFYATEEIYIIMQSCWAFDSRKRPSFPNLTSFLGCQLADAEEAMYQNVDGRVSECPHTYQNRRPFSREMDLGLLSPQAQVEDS

[8] = molecular target: Angiopoietin-1 receptor (Homo sapiens) (UniProt Q02763); assay: Inhibition of human N-terminal GST-fused TIE2 cytoplasmic domain (771 to 1124 (end)residues) expressed in baculovirus expression system at 20 uM measured after 1 hr in presence of peptide substrate and ATP by off-chip mobility shift assay relative to control; method in brief: as §1
Sequence of Angiopoietin-1 receptor (Homo sapiens) (Q02763 whole entry, the tested form may be a part): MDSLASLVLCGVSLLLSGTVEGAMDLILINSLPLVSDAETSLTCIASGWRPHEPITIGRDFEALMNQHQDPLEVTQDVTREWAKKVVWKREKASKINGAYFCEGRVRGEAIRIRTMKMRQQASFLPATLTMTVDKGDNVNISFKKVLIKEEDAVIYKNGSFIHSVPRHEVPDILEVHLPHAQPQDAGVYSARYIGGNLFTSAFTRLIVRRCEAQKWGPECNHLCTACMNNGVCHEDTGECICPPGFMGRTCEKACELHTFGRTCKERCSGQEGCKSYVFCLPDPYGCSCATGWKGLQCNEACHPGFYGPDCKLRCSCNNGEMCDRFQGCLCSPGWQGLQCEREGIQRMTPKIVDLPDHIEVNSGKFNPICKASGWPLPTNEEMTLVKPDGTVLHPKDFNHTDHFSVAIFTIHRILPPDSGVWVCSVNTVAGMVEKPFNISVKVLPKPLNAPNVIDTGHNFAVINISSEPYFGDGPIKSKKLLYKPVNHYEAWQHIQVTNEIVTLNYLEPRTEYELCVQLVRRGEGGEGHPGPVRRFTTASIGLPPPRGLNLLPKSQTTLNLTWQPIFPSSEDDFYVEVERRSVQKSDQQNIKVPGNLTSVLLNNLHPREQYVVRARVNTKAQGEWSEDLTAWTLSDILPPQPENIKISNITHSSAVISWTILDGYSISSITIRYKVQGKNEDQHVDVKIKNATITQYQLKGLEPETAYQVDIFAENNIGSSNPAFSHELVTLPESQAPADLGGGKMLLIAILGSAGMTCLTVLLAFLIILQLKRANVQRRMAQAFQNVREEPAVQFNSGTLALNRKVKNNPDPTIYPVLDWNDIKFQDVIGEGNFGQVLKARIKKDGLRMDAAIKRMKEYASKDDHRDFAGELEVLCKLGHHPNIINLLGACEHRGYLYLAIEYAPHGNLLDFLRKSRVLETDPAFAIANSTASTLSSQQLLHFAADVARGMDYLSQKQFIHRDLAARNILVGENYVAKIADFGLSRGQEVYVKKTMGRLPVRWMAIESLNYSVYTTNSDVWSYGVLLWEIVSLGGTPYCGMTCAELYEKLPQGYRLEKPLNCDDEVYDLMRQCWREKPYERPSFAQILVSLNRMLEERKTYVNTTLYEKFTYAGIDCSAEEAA

[9] = molecular target: T2, Ephrin type-B receptor 4 (Homo sapiens) (UniProt P54760); assay: Inhibition of human N-terminal GST-fused EPHB4 cytoplasmic domain (577 to 987 (end)residues) expressed in baculovirus expression system at 20 uM measured after 1 hr in presence of peptide substrate and ATP by off-chip mobility shift assay relative to control; method in brief: as §1
T2 sequence (whole entry): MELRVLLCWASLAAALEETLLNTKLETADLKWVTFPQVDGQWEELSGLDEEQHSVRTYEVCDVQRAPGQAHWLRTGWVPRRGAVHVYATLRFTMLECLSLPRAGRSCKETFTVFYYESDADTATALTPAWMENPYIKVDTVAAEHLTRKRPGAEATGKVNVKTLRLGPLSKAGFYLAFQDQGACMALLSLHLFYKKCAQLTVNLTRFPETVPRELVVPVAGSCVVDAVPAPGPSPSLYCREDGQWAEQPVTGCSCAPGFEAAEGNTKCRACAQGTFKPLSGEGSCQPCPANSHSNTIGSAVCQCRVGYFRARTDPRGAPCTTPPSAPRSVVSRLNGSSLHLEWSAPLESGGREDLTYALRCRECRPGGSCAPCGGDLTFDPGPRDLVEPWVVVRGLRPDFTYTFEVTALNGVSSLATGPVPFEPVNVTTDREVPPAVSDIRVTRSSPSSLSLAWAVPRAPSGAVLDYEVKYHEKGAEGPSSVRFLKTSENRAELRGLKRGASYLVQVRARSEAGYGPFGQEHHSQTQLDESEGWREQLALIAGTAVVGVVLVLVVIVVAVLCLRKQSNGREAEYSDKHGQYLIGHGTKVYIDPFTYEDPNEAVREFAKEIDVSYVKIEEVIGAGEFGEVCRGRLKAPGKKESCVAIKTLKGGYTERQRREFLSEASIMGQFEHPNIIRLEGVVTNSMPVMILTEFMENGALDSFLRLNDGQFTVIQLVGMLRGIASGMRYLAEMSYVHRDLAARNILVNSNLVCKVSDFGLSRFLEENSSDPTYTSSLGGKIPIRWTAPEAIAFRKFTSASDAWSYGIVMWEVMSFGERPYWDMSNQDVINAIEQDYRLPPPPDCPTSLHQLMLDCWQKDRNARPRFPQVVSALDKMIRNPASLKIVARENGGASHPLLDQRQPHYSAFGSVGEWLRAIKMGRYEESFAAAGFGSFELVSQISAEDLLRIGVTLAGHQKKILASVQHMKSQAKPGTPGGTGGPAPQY

[10] = species on record: Homo sapiens; assay: Inhibition of human full-length N-terminal His-tagged ABL (2 to 1130 (end)residues) expressed in baculovirus expression system at 20 uM measured after 1 hr in presence of peptide substrate and ATP by off-chip mobility shift assay relative to control; method in brief: as §1

| inhibition [1] | inhibition [2] | inhibition [3] | inhibition [4] | inhibition [5] | inhibition [6] | inhibition [7] | inhibition [8] | inhibition [9] | inhibition [10] | Compound |
| --- | --- | --- | --- | --- | --- | --- | --- | --- | --- | --- |
| 58.9% | 56.5% | 71.8% | 49.7% | 62.5% | 64.3% | 71.9% | 76.7% | 63% | – | Cc1ccc(NC(=O)CN2C(=O)/C(=N\NC(=O)c3cc(Br)ccc3O)c3ccc(Cl)cc32)cc1 |
| 52.8% | 56.7% | 71.4% | 48.5% | 69.2% | 56.5% | 72.6% | 76.7% | 62.5% | 63.5% | Cc1ccc(NC(=O)CN2C(=O)/C(=N\NC(=O)c3cc(Br)ccc3O)c3ccc(Br)cc32)cc1 |
| 70.3% | 76.2% | 91.7% | 49.9% | 95% | 49.3% | 89.7% | 93.1% | 93.3% | 74.9% | Cc1ccc(NC(=O)CN2C(=O)/C(=N\NC(=O)c3cc(Br)ccc3O)c3ccccc32)cc1 |
| 56.7% | 63.3% | 81.6% | 45.1% | 71.5% | 50.7% | 55.8% | 89.5% | 70.8% | 67.9% | O=C(CN1C(=O)/C(=N\NC(=O)c2cc(Br)ccc2O)c2c(Br)cccc21)Nc1ccc([N+](=O)[O-])cc1 |
